Source: ChEMBL document CHEMBL1121665, “Synthesis and antiallergy activity of 4-oxo-4H-pyrido[1,2-a]thieno[2,3-d]pyrimidines” (1981)
Activity calls are given as the source filed them. The rule behind the calls is not given here.

How the values were obtained:
Rattus norvegicus [1] = test: Antiallergic activity in the rat passive cutaneous anaphylaxis at dose 5 mg/kg after ip; type: functional; conditions: route intraperitoneal
Procedure, shortened: (§1)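 Rats were immunized with ovalbumin 1 mg im plus about 10^10 Bordetella pertussis organisms (as pertussis vaccine) ip. Drug was suspended in 1% gum tragacanth/saline and given orally or ip 10–15 min before iv challenge with ovalbumin 1 mg plus 0.25% Evans blue. Wheal diameter was read 30 min later; n=5 per group; Student's t test.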

Rattus norvegicus [2] = test: Compound was tested for antiallergic activity in the rat passive cutaneous anaphylaxis at dose 5 mg/kg after po; type: functional; procedure, shortened: as §1
Rattus norvegicus [3] = test: Compound was tested for antiallergic activity in the rat passive cutaneous anaphylaxis at dose 0.1 mg/kg after intravenous administration; type: functional
Procedure, shortened: (§2)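 Ovalbumin/pertussis-immunized rat antiserum was titrated intradermally on the back 48 h before challenge. Compound was given iv, dissolved directly in the challenge solution (ovalbumin 1 mg in 1 mL saline, 0.25% Evans blue), with slight molar excess NaHCO3 if needed. Wheal diameter was measured 30 min later. Percent inhibition was taken at the highest antiserum level versus control, corrected for the extrapolated base value; groups of five.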

Rattus norvegicus [4] = test: Compound was tested for antiallergic activity in the rat passive cutaneous anaphylaxis at dose 0.5 mg/kg after po; type: functional; procedure, shortened: as §1
Rattus norvegicus [5] = test: Compound was tested for antiallergic activity in the rat passive cutaneous anaphylaxis at dose 5 mg/kg after ip; No significant activity; type: functional, organism-based; design: dose 5 mg/kg; procedure, shortened: as §1
Rattus norvegicus [6] = test: Compound was tested for antiallergic activity in the rat passive cutaneous anaphylaxis at dose 1-2 mg/kg after iv administration; Inactive; type: functional, organism-based
Rattus norvegicus [7] = test: Compound was tested for antiallergic activity in the rat passive cutaneous anaphylaxis at dose 5 mg/kg after po; No significant activity; type: functional, organism-based; design: dose 5 mg/kg; procedure, shortened: as §1
Rattus norvegicus [8] = test: Compound was tested for antiallergic activity in the rat passive cutaneous anaphylaxis at dose 1 mg/kg after po; type: functional; procedure, shortened: as §1
Rattus norvegicus [9] = test: Compound was tested for antiallergic activity in the rat passive cutaneous anaphylaxis, after peroral administration; type: functional; conditions: po, read-out: ID50 (the source's name); procedure, shortened: as §1
Rattus norvegicus [10] = test: Compound was tested for antiallergic activity in the rat passive cutaneous anaphylaxis, after intravenous administration; type: functional; conditions: read-out: ID50 (the source's name); procedure, shortened: as §2

CCCc1cc2c(=O)n3cc(-c4nnn[nH]4)ccc3nc2s1
inhibition in vivo at 5 mg/kg (Rattus norvegicus [1]): 100%
inhibition in vivo at 5 mg/kg (Rattus norvegicus [2]): 67%

CCc1cc2c(=O)n3cc(C(=O)O)ccc3nc2s1
inhibition in vivo at 0.1 mg/kg (Rattus norvegicus [3]): 33%
inhibition in vivo at 0.5 mg/kg (Rattus norvegicus [4]): 69%
inhibition in vivo at 5 mg/kg (Rattus norvegicus [1]): 100%

CCOC(=O)c1sc2nc3ccc(C(=O)OC)cn3c(=O)c2c1C
inhibition (Rattus norvegicus [5]): No significant activity

O=C(O)c1cc(=O)c2c(OCC(O)COc3cccc4oc(C(=O)O)cc(=O)c34)cccc2o1
ID50 (Rattus norvegicus [6]): inactive

Cc1sc2nc3ccc(-c4nnn[nH]4)cn3c(=O)c2c1C
inhibition in vivo at 5 mg/kg (Rattus norvegicus [1]): 30%
inhibition in vivo at 5 mg/kg (Rattus norvegicus [2]): 21%

CCc1cc2c(=O)n3cc(C#N)ccc3nc2s1
inhibition in vivo at 5 mg/kg (Rattus norvegicus [1]): 13%
inhibition (Rattus norvegicus [7]): No significant activity

CCCCc1cc2c(=O)n3cc(C(N)=O)ccc3nc2s1
inhibition in vivo at 5 mg/kg (Rattus norvegicus [1]): 25%
inhibition (Rattus norvegicus [7]): No significant activity

Cc1sc2nc3ccc(C#N)cn3c(=O)c2c1C
inhibition in vivo at 5 mg/kg (Rattus norvegicus [1]): 14%

CCCCc1cc2c(=O)n3cc(C(=O)Nc4nn[nH]n4)ccc3nc2s1
inhibition in vivo at 5 mg/kg (Rattus norvegicus [1]): 18%

CCc1cc2c(=O)n3cc(C(N)=O)ccc3nc2s1
inhibition in vivo at 5 mg/kg (Rattus norvegicus [1]): 46%
inhibition (Rattus norvegicus [7]): No significant activity

Cc1sc2nc3ccc(C(=O)O)cn3c(=O)c2c1C
inhibition in vivo at 5 mg/kg (Rattus norvegicus [1]): 28%
inhibition (Rattus norvegicus [7]): No significant activity

CCOC(=O)c1ccc2nc3sc(C(C)C)cc3c(=O)n2c1
inhibition in vivo at 5 mg/kg (Rattus norvegicus [1]): 63%

CC(C)c1cc2c(=O)n3cc(C(=O)Nc4nn[nH]n4)ccc3nc2s1
inhibition in vivo at 5 mg/kg (Rattus norvegicus [1]): 30%

CCc1cc2c(=O)n3cc(-c4nnn[nH]4)ccc3nc2s1
inhibition in vivo at 0.1 mg/kg (Rattus norvegicus [3]): 56%
inhibition in vivo at 0.5 mg/kg (Rattus norvegicus [4]): 38%
inhibition in vivo at 5 mg/kg (Rattus norvegicus [1]): 97%

Cc1cc2c(=O)n3cc(C(=O)O)ccc3nc2s1
inhibition in vivo at 5 mg/kg (Rattus norvegicus [1]): 100%
inhibition in vivo at 5 mg/kg (Rattus norvegicus [2]): 62%

CCCCc1cc2c(=O)n3cc(-c4nnn[nH]4)ccc3nc2s1
inhibition in vivo at 5 mg/kg (Rattus norvegicus [1]): 26%

O=C(Nc1nn[nH]n1)c1ccc2nc3sc(-c4ccccc4)cc3c(=O)n2c1
inhibition in vivo at 5 mg/kg (Rattus norvegicus [1]): 17%
inhibition (Rattus norvegicus [7]): No significant activity

Cc1cc2c(=O)n3cc(C(N)=O)ccc3nc2s1
inhibition in vivo at 5 mg/kg (Rattus norvegicus [1]): 100%
inhibition in vivo at 5 mg/kg (Rattus norvegicus [2]): 38%

Cc1sc2nc3ccc(C(=O)Nc4nn[nH]n4)cn3c(=O)c2c1C
inhibition in vivo at 5 mg/kg (Rattus norvegicus [1]): 94%
inhibition (Rattus norvegicus [7]): No significant activity

CCCc1cc2c(=O)n3cc(C(=O)O)ccc3nc2s1
inhibition in vivo at 1 mg/kg (Rattus norvegicus [8]): 18%
inhibition in vivo at 5 mg/kg (Rattus norvegicus [1]): 68%

Cc1cc2c(=O)n3cc(C(=O)Nc4nn[nH]n4)ccc3nc2s1
inhibition in vivo at 5 mg/kg (Rattus norvegicus [1]): 25%
inhibition (Rattus norvegicus [7]): No significant activity

CC(C)c1cc2c(=O)n3cc(C(N)=O)ccc3nc2s1
inhibition in vivo at 5 mg/kg (Rattus norvegicus [1]): 100%

CC(C)c1cc2c(=O)n3cc(C(=O)O)ccc3nc2s1
inhibition in vivo at 5 mg/kg (Rattus norvegicus [1]): 100%

O=C(O)c1ccc2nc3sc(-c4ccccc4)cc3c(=O)n2c1
inhibition in vivo at 5 mg/kg (Rattus norvegicus [1]): 17%
inhibition in vivo at 5 mg/kg (Rattus norvegicus [2]): 17%

Cc1cc2c(=O)n3cc(-c4nnn[nH]4)ccc3nc2s1
inhibition in vivo at 5 mg/kg (Rattus norvegicus [1]): 100%
inhibition (Rattus norvegicus [7]): No significant activity

CC(C)c1cc2c(=O)n3cc(-c4nnn[nH]4)ccc3nc2s1
inhibition in vivo at 5 mg/kg (Rattus norvegicus [1]): 28%

COC(=O)c1ccc2nc3scc(C)c3c(=O)n2c1
inhibition in vivo at 5 mg/kg (Rattus norvegicus [1]): 23%

CCCCc1cc2c(=O)n3cc(C(=O)O)ccc3nc2s1
inhibition in vivo at 5 mg/kg (Rattus norvegicus [1]): 52%

Cc1cc2c(=O)n3cc(C#N)ccc3nc2s1
inhibition in vivo at 5 mg/kg (Rattus norvegicus [1]): 88%
inhibition in vivo at 5 mg/kg (Rattus norvegicus [2]): 100%

CCc1cc2c(=O)n3cc(C(=O)Nc4nn[nH]n4)ccc3nc2s1
inhibition in vivo at 5 mg/kg (Rattus norvegicus [1]): 62%
inhibition (Rattus norvegicus [7]): No significant activity

O=C1c2ccccc2S(=O)(=O)c2cc(-c3nn[nH]n3)ccc21 [DOXANTRAZOLE]
ED50 (Rattus norvegicus [9]): 5 mg/kg
ED50 (Rattus norvegicus [10]): 1.5 mg/kg

O=c1c2cc(-c3ccccc3)sc2nc2ccc(-c3nnn[nH]3)cn12
inhibition in vivo at 5 mg/kg (Rattus norvegicus [1]): 84%
inhibition (Rattus norvegicus [7]): No significant activity

CCc1cc2c(=O)n3cc(C(=O)OC)ccc3nc2s1
inhibition in vivo at 5 mg/kg (Rattus norvegicus [1]): 100%
inhibition in vivo at 5 mg/kg (Rattus norvegicus [2]): 75%
